Values belong to the compound of their own block, whether it stands above or below them. Activity calls are given as the source filed them. The rule behind the calls is not given here.
Legend:
Mus musculus [1] = assay: Effect on social recognition in C57Bl6 mouse assessed as change in time spent with familiar juvenile at 5 mg/kg, ip administered 30 mins prior to training trial; format: ADME, organism-based; details: in vivo, 0.5 h
Summary of the method: (§1)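 Male C57Bl6 mice, 8–9 weeks. Session 1: 10 min arena habituation with two empty wire cups. 24 h later, 10 min with juvenile (4–5 weeks) under one cup; 1 h later, 10 min test with familiar plus novel juvenile. 5 mg/kg or vehicle i.p. 30 min before second session. Blind video scoring of exploration; sociability and discrimination indices; 10–11 mice/group.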

Histamine H3 receptor [2] = target: T1, Histamine H3 receptor (Homo sapiens, UniProt Q9Y5N1); assay: Displacement of [3H]NAMH from human H3R expressed in HEK293T cells incubated for 2 hrs by microbeta scintillation counting analysis; format: cell-based
T1 sequence (Q9Y5N1 whole entry): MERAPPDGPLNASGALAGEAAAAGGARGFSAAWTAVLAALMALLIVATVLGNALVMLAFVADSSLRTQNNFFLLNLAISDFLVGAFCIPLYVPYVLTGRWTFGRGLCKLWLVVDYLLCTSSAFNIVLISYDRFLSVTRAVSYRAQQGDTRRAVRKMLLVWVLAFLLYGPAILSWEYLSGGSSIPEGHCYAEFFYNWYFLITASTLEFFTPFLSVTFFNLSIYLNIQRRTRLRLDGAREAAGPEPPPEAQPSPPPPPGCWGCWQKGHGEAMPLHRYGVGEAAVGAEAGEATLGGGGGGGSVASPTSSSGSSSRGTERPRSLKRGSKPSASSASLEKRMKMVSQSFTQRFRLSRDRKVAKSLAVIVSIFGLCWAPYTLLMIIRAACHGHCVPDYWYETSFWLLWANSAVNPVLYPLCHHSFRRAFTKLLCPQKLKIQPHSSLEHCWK
Summary of the method: (§2)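 Homogenates of HEK293T cells transiently expressing hH3R or mH3R, harvested 48 h post-transfection, incubated with 2 nM [3H]NAMH and increasing unlabeled ligand in 50 mM Tris–HCl pH 7.4, 2 h at 25 °C. Rapid filtration over 0.5% PEI-coated GF/C filters, scintillation counting. One-site fit; IC50 converted to pKi by Cheng–Prusoff; three experiments in triplicate.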

[3] = target: Histamine H3 receptor (Mus musculus) (UniProt P58406); assay: Intrinsic activity at mouse H3R expressed on HEK293T cells assessed as activation of forskolin-induced CRE-luciferase reporter gene activity co-incubated with forskolin for 6 hrs and measured after 30 mins by luciferase reporter gene assay; format: functional
Histamine H3 receptor (Mus musculus), sequence (P58406 whole entry): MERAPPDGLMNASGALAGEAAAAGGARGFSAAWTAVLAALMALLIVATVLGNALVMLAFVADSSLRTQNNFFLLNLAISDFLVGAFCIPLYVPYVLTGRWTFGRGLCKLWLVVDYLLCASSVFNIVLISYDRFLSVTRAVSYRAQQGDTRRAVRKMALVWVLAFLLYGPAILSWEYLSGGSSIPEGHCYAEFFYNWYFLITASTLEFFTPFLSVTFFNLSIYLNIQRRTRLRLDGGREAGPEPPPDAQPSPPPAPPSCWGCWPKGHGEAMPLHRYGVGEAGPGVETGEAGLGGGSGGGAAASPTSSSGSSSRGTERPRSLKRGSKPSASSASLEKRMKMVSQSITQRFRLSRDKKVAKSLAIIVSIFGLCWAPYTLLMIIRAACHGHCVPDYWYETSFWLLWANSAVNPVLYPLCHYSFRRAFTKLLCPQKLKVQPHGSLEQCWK
Summary of the method: (§3)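 HEK293T cells transiently transfected (PEI method) in suspension with receptor cDNA (1000 ng), CRE-luciferase (2500 ng) and empty pcDEF3; 50.000 cells/well on poly-L-lysine, grown 24 h. Stimulated with increasing ligand concentrations plus 1 μM forskolin, 37 °C, 5% CO2, 6 h. Luciferase reagent (ATP, D-luciferin) added, luminescence read after 30 min at 37 °C. Nonlinear regression; α relative to histamine; three experiments in triplicate.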

Histamine H4 receptor [4] = target: T2, Histamine H4 receptor (Homo sapiens, UniProt Q9H3N8); assay: Displacement of [3H]histamine from human H4R expressed in HEK293T cells incubated for 2 hrs by microbeta scintillation counting analysis
Histamine H4 receptor [5] = target: T3, Histamine H4 receptor (Mus musculus, UniProt Q91ZY2); assay: Agonist activity at mouse H4R expressed on HEK293T cells assessed as inhibition of forskolin-induced CRE-driven luciferase activity co-incubated with forskolin for 6 hrs and measured after 30 mins by luciferase reporter gene assay; format: functional; summary of the method: as §3
T3 sequence (Q91ZY2 whole entry): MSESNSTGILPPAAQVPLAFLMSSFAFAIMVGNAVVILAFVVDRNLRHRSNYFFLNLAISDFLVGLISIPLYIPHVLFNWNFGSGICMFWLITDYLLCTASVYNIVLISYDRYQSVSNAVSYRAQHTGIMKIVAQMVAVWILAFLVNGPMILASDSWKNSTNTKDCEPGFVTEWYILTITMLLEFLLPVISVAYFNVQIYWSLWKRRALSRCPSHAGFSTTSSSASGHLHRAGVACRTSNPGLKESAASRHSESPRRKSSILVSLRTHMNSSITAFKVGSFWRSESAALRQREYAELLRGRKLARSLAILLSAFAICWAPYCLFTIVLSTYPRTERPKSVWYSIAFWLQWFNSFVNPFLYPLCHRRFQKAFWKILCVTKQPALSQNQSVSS

Cytochrome P450 2D6 = Cytochrome P450 2D6 (Homo sapiens, UniProt P10635); assay: Inhibition of human CYP2D6 expressed in baculovirus infected insect cells using beetle D-luciferin as substrate preincubated for 30 mins followed by NADPH addition and measured after 30 mins by CYP450-Glo assay; format: ADME
Cytochrome P450 2D6, sequence (P10635 whole entry): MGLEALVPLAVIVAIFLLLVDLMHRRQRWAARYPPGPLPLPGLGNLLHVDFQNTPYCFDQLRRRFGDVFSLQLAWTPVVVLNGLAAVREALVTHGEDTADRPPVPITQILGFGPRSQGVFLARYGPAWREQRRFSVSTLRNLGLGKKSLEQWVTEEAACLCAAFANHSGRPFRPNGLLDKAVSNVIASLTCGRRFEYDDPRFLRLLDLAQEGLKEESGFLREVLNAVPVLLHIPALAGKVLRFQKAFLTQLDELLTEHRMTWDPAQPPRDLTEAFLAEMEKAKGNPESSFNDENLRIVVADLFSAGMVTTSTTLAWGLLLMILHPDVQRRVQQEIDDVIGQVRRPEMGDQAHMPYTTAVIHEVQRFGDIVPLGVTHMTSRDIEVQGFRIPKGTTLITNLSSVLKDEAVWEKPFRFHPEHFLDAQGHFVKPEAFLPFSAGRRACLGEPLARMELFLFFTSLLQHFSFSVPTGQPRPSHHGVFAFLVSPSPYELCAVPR

Histamine H3 receptor [6] = target: T1, Histamine H3 receptor; assay: Intrinsic activity at human H3R expressed on HEK293T cells assessed as activation of forskolin-induced CRE-driven luciferase activity co-incubated with forskolin for 6 hrs and measured after 30 mins by CRE-luciferase reporter gene assay relative to histamine; format: functional; summary of the method: as §3
Histamine H4 receptor [7] = target: T2, Histamine H4 receptor; assay: Agonist activity at human H4R expressed on HEK293T cells assessed as inhibition of forskolin-induced CRE-driven luciferase activity co-incubated with forskolin for 6 hrs and measured after 30 mins by CRE-luciferase reporter gene assay; format: functional; summary of the method: as §3
[8] = Intrinsic clearance in rat liver microsomes at 50 uM measured up to 45 mins by UPLC/MS analysis; format: ADME, Microsome; details: read-out: CLH
[9] = Half life in mouse liver microsomes at 50 uM measured up to 45 mins by UPLC/MS analysis; format: ADME, Microsome
[10] = Intrinsic clearance in mouse liver microsomes at 50 uM measured up to 45 mins by UPLC/MS analysis; format: ADME, Microsome; details: read-out: CLH
Histamine H4 receptor [11] = target: T3, Histamine H4 receptor; assay: Displacement of [3H]histamine from mouse H4R expressed in HEK293T cells incubated for 2 hrs by microbeta scintillation counting analysis; format: cell-based
Summary of the method: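 mH4R-expressing HEK293T homogenates incubated with 30 nM [3H]histamine and increasing unlabeled ligand in 50 mM Tris–HCl pH 7.4, 2 h at 25 °C. Filtered over 0.5% PEI-coated GF/C filters; bound radioactivity counted. One-site fit, Cheng–Prusoff conversion to pKi.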

Mus musculus [12] = assay: Effect on social recognition in C57Bl6 mouse assessed as change in time spent with novel juvenile at 5 mg/kg, ip administered 30 mins prior to training trial; format: ADME, organism-based; details: in vivo, 0.5 h; summary of the method: as §1
Histamine H3 receptor [13] = target: T4, Histamine H3 receptor (Mus musculus, UniProt P58406); assay: Displacement of [3H]NAMH from mouse H3R expressed in HEK293T cells incubated for 2 hrs by microbeta scintillation counting analysis; format: cell-based; summary of the method: as §2
T4 sequence (P58406 whole entry): as the sequence (P58406 whole entry) above

[14] = Half life in rat liver microsomes at 50 uM measured up to 45 mins by UPLC/MS analysis; format: ADME, Microsome; details: 0.75 h
Histamine H3 receptor [15] = target: T4, Histamine H3 receptor; assay: Agonist activity at mouse H3R expressed on HEK293T cells assessed as inhibition of forskolin-induced CRE-driven luciferase activity co-incubated with forskolin for 6 hrs and measured after 30 mins by luciferase reporter gene assay; format: functional; summary of the method: as §3
Cytochrome P450 3A4 = Cytochrome P450 3A4 (Homo sapiens, UniProt P08684); assay: Inhibition of human CYP3A4 expressed in baculovirus infected insect cells using beetle D-luciferin as substrate preincubated for 30 mins followed by NADPH addition and measured after 30 mins by CYP450-Glo assay; format: ADME
Cytochrome P450 3A4, sequence (P08684 whole entry): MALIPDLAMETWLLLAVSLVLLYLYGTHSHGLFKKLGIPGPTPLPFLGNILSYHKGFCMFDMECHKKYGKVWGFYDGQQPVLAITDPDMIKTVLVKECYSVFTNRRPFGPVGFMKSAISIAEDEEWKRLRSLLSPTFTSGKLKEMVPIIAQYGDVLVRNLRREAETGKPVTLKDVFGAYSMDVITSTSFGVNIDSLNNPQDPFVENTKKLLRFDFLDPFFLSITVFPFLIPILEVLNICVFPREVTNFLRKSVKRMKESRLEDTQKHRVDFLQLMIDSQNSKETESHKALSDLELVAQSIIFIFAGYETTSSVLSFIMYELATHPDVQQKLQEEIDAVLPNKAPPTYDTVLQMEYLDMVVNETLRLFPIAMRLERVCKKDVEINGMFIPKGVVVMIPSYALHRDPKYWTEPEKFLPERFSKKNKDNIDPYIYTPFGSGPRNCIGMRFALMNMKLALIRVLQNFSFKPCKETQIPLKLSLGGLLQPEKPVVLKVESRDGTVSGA

Histamine H3 receptor [16] = target: T1, Histamine H3 receptor; assay: Agonist activity at human H3R expressed on HEK293T cells by [35S]GTPgammaS binding assay; format: functional
Summary of the method: (§4)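 [35S]GTPγS accumulation measured on homogenates of HEK293T cells transiently expressing hH3R, with increasing ligand concentrations; α expressed relative to histamine. At least three experiments in triplicate.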

Histamine H3 receptor [17] = target: T1, Histamine H3 receptor; assay: Agonist activity at human H3R expressed on HEK293T cells assessed as inhibition of forskolin-induced CRE-driven luciferase activity co-incubated with forskolin for 6 hrs and measured after 30 mins by CRE-luciferase reporter gene assay; format: functional; summary of the method: as §3
Mus musculus [18] = assay: Effect on social recognition in C57Bl6 mouse assessed as change in behavior at 5 mg/kg, ip administered 30 mins prior to training trial; format: ADME, organism-based; details: in vivo, 0.5 h; summary of the method: as §1
Histamine H4 receptor [19] = target: T2, Histamine H4 receptor; assay: Intrinsic activity at human H4R expressed on HEK293T cells assessed as activation of forskolin-induced CRE-driven luciferase activity co-incubated with forskolin for 6 hrs and measured after 30 mins by CRE-luciferase reporter gene assay relative to histamine; format: functional; summary of the method: as §3
Cytochrome P450 2C9 = Cytochrome P450 2C9 (Homo sapiens, UniProt P11712); assay: Inhibition of human CYP2C9 expressed in baculovirus infected insect cells using beetle D-luciferin as substrate preincubated for 30 mins followed by NADPH addition and measured after 30 mins by CYP450-Glo assay; format: ADME
Cytochrome P450 2C9, sequence (P11712 whole entry): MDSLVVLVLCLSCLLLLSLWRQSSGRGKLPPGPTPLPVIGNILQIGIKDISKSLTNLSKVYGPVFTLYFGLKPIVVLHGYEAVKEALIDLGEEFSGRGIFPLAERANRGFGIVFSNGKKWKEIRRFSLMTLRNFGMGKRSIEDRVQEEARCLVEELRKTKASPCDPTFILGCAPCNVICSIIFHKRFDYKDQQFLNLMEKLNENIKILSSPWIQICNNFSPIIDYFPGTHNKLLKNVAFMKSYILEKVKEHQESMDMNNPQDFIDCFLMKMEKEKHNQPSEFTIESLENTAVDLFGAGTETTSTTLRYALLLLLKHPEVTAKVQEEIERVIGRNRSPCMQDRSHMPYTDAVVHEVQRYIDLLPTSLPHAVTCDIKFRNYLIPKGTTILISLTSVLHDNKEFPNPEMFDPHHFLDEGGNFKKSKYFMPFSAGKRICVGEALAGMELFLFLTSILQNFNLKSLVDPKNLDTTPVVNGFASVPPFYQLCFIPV

[20] = target: T5, Histamine H4 receptor (Mus musculus) (UniProt Q91ZY2); assay: Intrinsic activity at mouse H4R expressed on HEK293T cells assessed as activation of forskolin-induced CRE-luciferase reporter gene activity co-incubated with forskolin for 6 hrs and measured after 30 mins by luciferase reporter gene assay; format: functional; summary of the method: as §3
T5 sequence (whole entry): T3 sequence (Q91ZY2 whole entry)

Histamine H3 receptor [21] = target: T1, Histamine H3 receptor; assay: Intrisic activity at human H3R expressed on HEK293T cells by [35S]GTPgammaS binding assay relative to histamine; format: functional; summary of the method: as §4
Mus musculus [22] = assay: Effect on social recognition in C57Bl6 mouse assessed as change in time spent in exploring cage at 5 mg/kg, ip administered 30 mins prior to training trial; format: ADME, organism-based; details: in vivo, 0.5 h; summary of the method: as §1
[23] = target: Histamine H2 receptor (Homo sapiens) (UniProt P25021); assay: Agonist activity at human H2R expressed on HEK293T cells assessed as inhibition of forskolin-induced CRE-driven luciferase activity up to 10 uM pre-incubated with forskolin for 6 hrs and measured after 30 mins by luciferase reporter gene assay; format: functional
Histamine H2 receptor (Homo sapiens), sequence (P25021 whole entry): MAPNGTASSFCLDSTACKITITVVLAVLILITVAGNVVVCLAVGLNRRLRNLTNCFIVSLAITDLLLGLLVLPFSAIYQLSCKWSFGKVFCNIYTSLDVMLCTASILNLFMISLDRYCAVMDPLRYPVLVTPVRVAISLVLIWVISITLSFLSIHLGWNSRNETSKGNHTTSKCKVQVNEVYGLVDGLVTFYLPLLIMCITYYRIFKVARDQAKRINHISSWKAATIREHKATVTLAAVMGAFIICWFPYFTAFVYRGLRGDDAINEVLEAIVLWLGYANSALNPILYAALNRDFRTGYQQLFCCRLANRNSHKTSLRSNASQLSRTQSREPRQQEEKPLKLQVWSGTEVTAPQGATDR
Summary of the method: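 HEK293T cells transfected in suspension with H2R cDNA (2500 ng), CRE-luciferase (2500 ng) and empty pcDEF3; 50.000 cells/well, grown 24 h before ligand stimulation. Luminescence read 30 min after luciferase reagent (ATP, D-luciferin) at 37 °C. Dose–response curves fitted by nonlinear regression.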

Histamine H3 receptor [24] = target: T1, Histamine H3 receptor; assay: Displacement of [3H]-N-alpha-methylhistamine from human histamine H3 receptor expressed in CHO cells incubated for 40 min by liquid scintillation counting analysis; format: cell-based
Histamine H3 receptor [25] = target: T1, Histamine H3 receptor; assay: Agonist activity at recombinant human H3R expressed on cells incubated for 60 mins by [35S]GTPgammaS binding assay; format: functional

SMILES: CC(C)c1cc(N2CC(N)C2)nc(N)n1
Ki (Histamine H3 receptor [2]): 200 nM | Intrinsic activity (Histamine H3 receptor [6]): 0.7 | EC50 (Histamine H3 receptor [17]): 79.4 nM

SMILES: CCc1cc(N2CC(NC)C2)nc(N)n1
Ki (Histamine H3 receptor [2]): 50.1 nM | Intrinsic activity (Histamine H3 receptor [6]): 0.8 | EC50 (Histamine H3 receptor [17]): 25.1 nM

SMILES: CCCCC(=O)O[C@H]1C[C@@H]2C[C@H]3[C@](NC)(CN2[C@@H](C)C1)C[C@]1(C(=O)Nc2c(C(=O)[C@H]4OC4(C)C)cccc21)[C@]3(C)C=O
Ki (Histamine H3 receptor [24]): 50.1 nM | EC50 (Histamine H3 receptor [25]): 126 nM

SMILES: Cc1cc(N2CC(N)C2)nc(N)n1
Ki (Histamine H3 receptor [2]): 50.1 nM | Intrinsic activity (Histamine H3 receptor [6]): 0.9 | EC50 (Histamine H3 receptor [17]): 15.8 nM

SMILES: CNC1CN(c2cc(C(C)C)nc(N)n2)C1
Ki (Histamine H3 receptor [2]): 100 nM | Intrinsic activity (Histamine H3 receptor [6]): 0.7 | EC50 (Histamine H3 receptor [17]): 12.6 nM

SMILES: CCNC1CN(c2cc(C(C)C)nc(N)n2)C1
Ki (Histamine H3 receptor [2]): 100 nM | Intrinsic activity (Histamine H3 receptor [6]): 0.3 | EC50 (Histamine H3 receptor [17]): 158 nM

Now from value to compound, other results behind:

Ki (Histamine H3 receptor [2]): 3.16 nM | Intrinsic activity [3]: 1.2 | Ki (Histamine H4 receptor [4]): 7.94 nM | EC50 (Histamine H4 receptor [5]): 1 nM | IC50 (Cytochrome P450 2D6): > 25 µM | Intrinsic activity (Histamine H3 receptor [6]): 1.2 | EC50 (Histamine H4 receptor [7]): 3.16 nM | CLint scaled at 50 µM [8]: 7.9 mL/min/kg | half-life at 50 µM [9]: 131 min | CLint scaled at 50 µM [10]: 20.7 mL/min/kg | Ki (Histamine H4 receptor [11]): 15.8 nM | Ki (Histamine H3 receptor [13]): 1 nM | t1/2 [14]: 239 min | EC50 (Histamine H3 receptor [15]): 0.1 nM | IC50 (Cytochrome P450 3A4): > 25 µM | EC50 (Histamine H3 receptor [16]): 3.98 nM | EC50 (Histamine H3 receptor [17]): 0.316 nM | Intrinsic activity (Histamine H4 receptor [19]): 1.1 | IC50 (Cytochrome P450 2C9): > 25 µM | Intrinsic activity [20]: 1.1 | Intrinsic activity (Histamine H3 receptor [21]): 0.5 | Activity [23]: inactive
SMILES: CCCNC1CN(c2ccnc(N)n2)C1.O.O=C(O)/C=C/C(=O)O
Activity (Mus musculus [1]): Non-Toxic | Activity (Mus musculus [12]): Non-Toxic | Activity (Mus musculus [18]): Non-Toxic | Activity (Mus musculus [22]): Non-Toxic

Ki (Histamine H3 receptor [2]): 12.6 nM | Intrinsic activity (Histamine H3 receptor [6]): 1.1 | EC50 (Histamine H3 receptor [17]): 2 nM
SMILES: CCC(C)NC1CN(c2ccnc(N)n2)C1 (racemic)

Ki (Histamine H3 receptor [2]): 10 nM | Intrinsic activity (Histamine H3 receptor [6]): 1 | EC50 (Histamine H3 receptor [17]): 0.631 nM
SMILES: CCNC1CN(c2ccnc(N)n2)C1

Ki (Histamine H3 receptor [2]): 6.31 nM | Intrinsic activity (Histamine H3 receptor [6]): 1.1 | EC50 (Histamine H3 receptor [17]): 1.26 nM
SMILES: CNC1CN(c2ccnc(N)n2)C1

Ki (Histamine H3 receptor [2]): 39.8 nM | Intrinsic activity (Histamine H3 receptor [6]): 1.3 | EC50 (Histamine H3 receptor [17]): 7.94 nM
SMILES: Nc1nccc(N2CC(N3CCCC3)C2)n1

Ki (Histamine H3 receptor [2]): 79.4 nM | Intrinsic activity (Histamine H3 receptor [6]): 1 | EC50 (Histamine H3 receptor [17]): 12.6 nM
SMILES: CCNC1CN(c2cc(C)nc(N)n2)C1

Source: ChEMBL document CHEMBL4354817, “4-(3-Aminoazetidin-1-yl)pyrimidin-2-amines as High-Affinity Non-imidazole Histamine H3 Receptor Agonists with in Vivo Central Nervous System Activity” (J Med Chem, 2019)
